Experimental data from ChEMBL document CHEMBL2177067 (J Med Chem, 2012).
Values after ≈ are worked out from the molar mass of the structure shown.

Columns and labels:
Bacillus anthracis = test: Antibacterial activity against Bacillus anthracis by broth microdilution method; assay type: functional
Replicative DNA helicase = target: T1, Replicative DNA helicase (Bacillus anthracis, UniProt A0A6L8Q2B7); test: Inhibition of Bacillus anthracis Sterne 34F2 replicative DNA helicase-mediated ATP-dependent dissociation of Hel-5'FAM:Hel-3'BHQ by FRET assay; design: species or system Bacillus anthracis str. Sterne
T1 sequence (A0A6L8Q2B7 whole entry): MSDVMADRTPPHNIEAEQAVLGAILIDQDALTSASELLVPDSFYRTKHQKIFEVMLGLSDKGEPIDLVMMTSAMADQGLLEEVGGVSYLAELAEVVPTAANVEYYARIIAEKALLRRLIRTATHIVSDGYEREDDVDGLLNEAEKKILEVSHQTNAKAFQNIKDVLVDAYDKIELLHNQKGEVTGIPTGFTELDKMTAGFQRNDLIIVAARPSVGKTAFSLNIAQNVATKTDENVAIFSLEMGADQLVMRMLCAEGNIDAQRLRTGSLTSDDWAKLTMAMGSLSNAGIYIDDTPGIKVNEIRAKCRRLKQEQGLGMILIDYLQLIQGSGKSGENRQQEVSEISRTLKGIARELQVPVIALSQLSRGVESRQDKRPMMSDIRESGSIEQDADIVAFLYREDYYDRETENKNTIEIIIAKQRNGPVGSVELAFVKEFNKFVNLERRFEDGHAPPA
How it was run: (§1)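 Unwinding was read by FRET as helicase-driven, ATP-dependent dissociation of annealed Hel-5′FAM and Hel-3′BHQ oligonucleotides, one fluorescent and the other quencher-labelled. The replicative helicases were prepared as described earlier.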

[1] = Inhibition of Staphylococcus aureus ATCC 25923 replicative DnaB helicase-mediated ATP-dependent dissociation of Hel-5'FAM:Hel-3'BHQ by FRET assay; how it was run: as §1
Staphylococcus aureus [2] = test: Antibacterial activity against Staphylococcus aureus ATCC 25923 by broth microdilution method; assay type: functional
[3] = Selectivity index, ratio of CC50 for human HeLa cells to MIC for Staphylococcus aureus ATCC 25923; assay type: functional
How it was run: (§2)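 Selectivity index is HeLa CC50 (MTS assay) divided by the bacterial MIC.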

HeLa = test: Cytotoxicity against human HeLa cells by MTS assay; assay type: cell-based
[4] = Selectivity index, ratio of CC50 for human HeLa cells to MIC for Bacillus anthracis; assay type: functional; how it was run: as §2
Staphylococcus aureus [5] = test: Antibacterial activity against Staphylococcus aureus ATCC 25923 by broth microdilution method in presence of reserpine; assay type: functional

SMILES	MIC (Bacillus anthracis)	IC50 (Replicative DNA helicase)	IC50 [1]	MIC (Staphylococcus aureus [2])	Selectivity Index [3]	CC50 (HeLa)	Selectivity Index [4]	MIC (Staphylococcus aureus [5])
Cc1c(CCC(=O)O)c(=O)oc2c(C)c(OCc3ccc(-c4ccc(F)cc4F)cc3)ccc12	> 100 µM	9 µM	4.9 µM	> 100 µM				
Cc1c(CCC(=O)O)c(=O)oc2c(C)c(OCc3ccccc3-c3ccccc3)ccc12	2.5 µM (≈ 1.07 µg/mL)	10.2 µM	9 µM	10 µM (≈ 4.28 µg/mL)	0.4	4.4 µM	1.8	
C=CCOc1ccc2c(C)c(CCC(=O)O)c(=O)oc2c1C		> 100 µM	> 100 µM					
Cc1c(CCCC(=O)O)c(=O)oc2c(C)c(OCc3ccc(-c4ccccc4)cc3)ccc12	1.25 µM (≈ 0.553 µg/mL)	2 µM	2.2 µM	> 100 µM	<0.8	31 µM	25	> 100 µM
CC(=O)NCCNC(=O)CCc1c(C)c2ccc(OCc3ccc(-c4ccccc4)cc3)c(C)c2oc1=O		> 100 µM	> 100 µM					
Cc1c(CCC(=O)O)c(=O)oc2c(C)c(OCc3c4ccccc4cc4ccccc34)ccc12	2.5 µM (≈ 1.13 µg/mL)	7.2 µM	8.3 µM	20 µM (≈ 9.05 µg/mL)	0.4	8.3 µM	3.3	50 µM
C#CCOc1ccc2c(C)c(CCC(=O)O)c(=O)oc2c1C		> 100 µM	> 100 µM					
Cc1c(CCC(=O)O)c(=O)oc2cc(OCc3cccc(-c4ccccc4)c3)ccc12	2.5 µM (≈ 1.04 µg/mL)	15 µM		10 µM (≈ 4.14 µg/mL)	1	10.1 µM	4	
Cc1c(CCC(=O)O)c(=O)oc2c(C)c(OCc3ccc(-c4ccc(Cl)c(Cl)c4)cc3)ccc12	3 µM (≈ 1.49 µg/mL)	3 µM	2.4 µM	3 µM (≈ 1.49 µg/mL)	6.4	19.2 µM	6.4	6.3 µM
Cc1c(OCc2ccc(-c3ccccc3)cc2)ccc2cc(CCC(=O)O)c(=O)oc12		21 µM	14 µM	> 100 µM	2.5	> 100 µM	>40	> 100 µM
CNC(=O)CCc1c(C)c2ccc(OCc3ccc(-c4ccc(Cl)cc4)cc3)c(C)c2oc1=O	> 100 µM	> 100 µM	38 µM	> 100 µM	0.91	90.7 µM	0.91	
CCc1c(OCc2ccc(-c3ccccc3)cc2)ccc2c(C)c(CCCC(=O)O)c(=O)oc12	2.5 µM (≈ 1.14 µg/mL)	5 µM	1.8 µM	> 100 µM	3.1	15.4 µM	6.2	> 100 µM
Cc1c(CCC(=O)O)c(=O)oc2cc(OCc3ccc(-c4ccccc4)cc3)ccc12	2.5 µM (≈ 1.04 µg/mL)	9.7 µM	6 µM	3.12 µM (≈ 1.3 µg/mL)	6.8	21.2 µM	8.5	
Cc1c(CCC(=O)O)c(=O)oc2c(C)c(OCc3nccc4ccccc34)ccc12		> 100 µM	> 100 µM					
Cc1c(CCC(=O)O)c(=O)oc2c(C)c(OCc3ccc4ccccc4c3)ccc12	5 µM (≈ 2.01 µg/mL)	9 µM	8 µM	> 100 µM	<1	38 µM	7.6	> 100 µM
Cc1c(CCC(=O)O)c(=O)oc2c(C)c(OCc3ccc(-c4ccc(F)cc4)cc3)ccc12	< 0.8 µM	5.1 µM	3.7 µM	3 µM (≈ 1.34 µg/mL)	6.4	19.2 µM	>24	
Cc1c(CCC(=O)O)c(=O)oc2cc(OCc3nccc4ccccc34)ccc12		> 100 µM	> 100 µM					
Cc1c(CCC(=O)O)c(=O)oc2c(C)c(OCc3cccc4ccccc34)ccc12	65 µM (≈ 26.2 µg/mL)			> 100 µM	<0.06		0.09	
Cc1c(CCC(=O)NCCN(C)C)c(=O)oc2c(C)c(OCc3ccc(-c4ccccc4)cc3)ccc12	2.5 µM (≈ 1.25 µg/mL)	1.8 µM	1.7 µM	5 µM (≈ 2.49 µg/mL)	0.22	1.1 µM	0.44	
CCc1c(OCc2ccc(-c3ccccc3)cc2)ccc2c(C)c(CCC(=O)O)c(=O)oc12	1.25 µM (≈ 0.553 µg/mL)	2 µM		5 µM (≈ 2.21 µg/mL)	8.4	42 µM	34	
Cc1c(CCC(=O)O)c(=O)oc2cc(OCc3ccc4ccc(Cl)cc4n3)ccc12		> 100 µM	70 µM					
Cc1c(CCC(=O)O)c(=O)oc2c(C)c(OCc3cccc(-c4ccccc4)c3)ccc12	0.625 µM (≈ 0.268 µg/mL)	7.5 µM	6 µM	20 µM (≈ 8.57 µg/mL)	0.3	5.6 µM	9	
Cc1c(CCC(=O)O)c(=O)oc2cc(OCc3ccccc3-c3ccccc3)ccc12	5 µM (≈ 2.07 µg/mL)	19 µM	12 µM	12.5 µM (≈ 5.18 µg/mL)	0.6	7.8 µM	1.6	
Cc1c(CC(=O)O)c(=O)oc2c(C)c(OCc3ccc(-c4ccccc4)cc3)ccc12	2.5 µM (≈ 1.04 µg/mL)	9 µM	8.6 µM	8.2 µM (≈ 3.4 µg/mL)	14	115 µM	46	12.5 µM
Cc1c(CCC(=O)O)c(=O)oc2c(C)c(OCc3ccccc3)ccc12		85 µM	60 µM					
Cc1c(CCC(=O)O)c(=O)oc2c(C)c(OCc3ccncc3)ccc12		> 100 µM	> 100 µM					
Cc1c(CCC(=O)O)c(=O)oc2c(C)c(OCc3ccc(-c4ccccc4C#N)cc3)ccc12	1.25 µM (≈ 0.567 µg/mL)	3.8 µM	4.6 µM	2.5 µM (≈ 1.13 µg/mL)	7.8	19.5 µM	15.6	
Cc1c(CCC(=O)O)c(=O)oc2c(C)c(OCc3ccc4ccc(Cl)cc4n3)ccc12		56 µM	50 µM					
